Screens: PubChem, several laboratories
Rpn11 block – blocks the human proteasome subunit Rpn11 | O00487 | human 26S proteasome, Ub4-pepOG fluorescence polarization; 20S core pre-blocked with epoxomicin | calls only at 20 µM | hit rate 0.59% among 360,000 | AID 588493;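 active = inhibition at 20 µM, scaled to each plate's controls, above about 33%, limit read from the data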
TPT1 inh – C. albicans TPT1 enzyme inhibition; recombinant caTPT1, FP RNA substrate dephosphorylation; inhibition, % at 5 µM; hit rate 0.81% among 300,000;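 active = inhibition above the mean of all tested compounds plus 3 SD, set per screening campaign, cut at about 24% in these data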;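 note: plate controls were DMSO alone for no effect and ferristatin control at 100 nM for full effect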
HNF4A DNA FP – change in binding of human HNF4 alpha to DNA; HNF4a-FITC DNA binding, fluorescence polarization, 1 h; activity change, % at 10 µM; P41235; hit rate 0.3% among 360,000; AID 1224865; in the data active = activity change above about 30%, passing the limit was not always enough
Target sequence (P41235 whole entry, looked up): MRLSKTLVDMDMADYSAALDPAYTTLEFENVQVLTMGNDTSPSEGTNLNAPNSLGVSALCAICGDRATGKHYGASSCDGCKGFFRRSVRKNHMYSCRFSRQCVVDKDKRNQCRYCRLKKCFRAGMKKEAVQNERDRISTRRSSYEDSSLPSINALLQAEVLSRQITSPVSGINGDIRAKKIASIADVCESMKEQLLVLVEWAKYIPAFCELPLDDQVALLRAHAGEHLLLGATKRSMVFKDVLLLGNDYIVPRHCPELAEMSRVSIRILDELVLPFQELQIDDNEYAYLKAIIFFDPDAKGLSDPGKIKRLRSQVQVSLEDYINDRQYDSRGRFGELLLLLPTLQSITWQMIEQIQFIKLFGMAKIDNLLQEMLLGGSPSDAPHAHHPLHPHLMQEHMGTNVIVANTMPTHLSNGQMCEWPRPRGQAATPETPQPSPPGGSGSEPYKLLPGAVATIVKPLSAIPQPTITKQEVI
CSN deneddyl inh – CSN deneddylation inhibition. Q92905. Purified CSN, SCF-Nedd8-OG deneddylation, fluorescence polarization. inhibition, % at 12.5 µM. hit rate 0.38% among 360,000. AID 651999;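 active = pattern-corrected inhibition above about 35%, with an unprinted fluorescence ratio check between 0.5 and 1.5, limit read from the data, passing the limit was not always enough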;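 note: 0% = enzyme with substrate and 100% = substrate without enzyme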
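Detection – fluorescence polarization · System – HEK293T-derived human Csn5 enzyme · Controls – substrate-only high control, full reaction low control · Timing – 90 min, room temperature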
Rpn11 inh conf – Rpn11 inhibition confirmation, single concentration; inhibition, % at 20 µM; shares compounds with Rpn11 block; purified human 26S proteasome, Ub4-pepOG fluorescence polarization; proteasome pretreated with epoxomicin; hit rate 29% among 1,900; AID 602318
MMP-2 counter – MMP-2 (human) inhibition counter-screen; shares compounds with Rpn11 block; recombinant MMP-2, FRET peptide cleavage fluorescence; inhibition, % at 20 µM; hit rate 4% among 1,900;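 note: human MMP-2 activated beforehand with APMA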
Thrombin inh – counter-screen for RPN11 inhibitors: inhibition of bovine thrombin; AID 602333; bovine thrombin cleavage of Ub4-pepOG, fluorescence polarization; shares compounds with Rpn11 block; hit rate 13% among 1,900; inhibition, % at 20 µM;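 active = mean inhibition at least 40% at 20 µM, or signal 3 deviations below plate average, so some actives read negative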;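 note: plate controls were thrombin with DMSO for no effect and buffer wells lacking thrombin for full effect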
Numbers without * were called inactive; i = inactive; · = no result given; + = active, no number. Hits are enriched below; roughly 1.5% of the tested compounds scored in any of these assays. Cut-off read from the data, not from the text of the source, unless noted: active = inhibition above about 40%; inactive = the rest.

SMILES	Rpn11 block	TPT1 inh	HNF4A DNA FP	CSN deneddyl inh	Rpn11 inh conf	MMP-2 counter	Thrombin inh
Cc1ccc(Cn2c(/C=C/c3ccco3)nc3ccccc32)cc1	+	20.2	29.1	32.6	37.8	5.2	13.9
Cc1cc(C)nc(NC(C)(C)C(=O)O)n1	+	-2.1	46.7*	-1.4	-8.9	2.6	-4.9
C=C(C)Cn1c2ccc(NC(=O)NCCc3cccs3)cc2c(=O)n1C	i	·	-2.5	3.7	·	·	·
CC(C)NC(=O)c1ccc(S(=O)(=O)N(C)C)cc1	+	-0.5	-8.9	-3.8	-21.8	-23.9	-9.0
O=C1c2ccccc2C(c2nnnn2Cc2ccccc2)N1CCc1ccccc1F (centres undefined)	·	·	-0.4	5.3	·	·	·
Cc1ccc(C(=O)N2[C@@H]3CN(C)C(=O)[C@@]2(C)[C@H]2C(=O)N(C)C(=O)[C@@H]32)cc1	i	·	3.7	-0.1	·	·	·
CC(=O)Oc1ccc(/C=N\NC(=O)c2cc3c(ccc4ccccc43)o2)cc1	+	-3.4	12.8	21.7	55.5*	-201.5	-14.8
Cn1c(SCc2ccccc2)nc(N)c(N=O)c1=O	i	-0.8	0.2	-1.2	·	·	·
Cc1ccc(Cl)cc1N1CCN(C(=O)c2ccccc2SCC(=O)N2CCCC2)CC1	i	·	3.7	1.1	·	·	·
CNc1ccc2nnc(C(F)(F)C(F)(F)C(F)(F)F)n2n1	+	5.6	99.4	-9.9	-5.3	28.6	-14.9
O=C(Cc1ccc(NC(=O)C2CCN(C(=O)c3ccccc3)CC2)cc1)Nc1cccc(C(=O)N2CCCC2)c1	i	·	0.8	2.6	·	·	·
Cc1ccc(S(=O)(=O)Nc2ccccc2-c2ccccc2)cc1	+	-0.9	-3.9	-4.2	-24.7	13.4	-13.7
C=CCn1c(O)c(C=Nc2ccc(Cc3ccncc3)cc2)c(=O)[nH]c1=S	+	9.0	2.2	2.1	11.3	-3.2	-8.5
COC(=O)C1=C(C)N(CCc2ccc(OC)c(OC)c2)C(=O)/C1=C\N(C)C	+	-0.9	-1.4	1.6	-9.9	5.4	-10.6
CCOC(=O)c1c(NC(=O)CSc2nc3cccnc3n2C)sc(C(C)=O)c1C	+	8.5	6.5	3.4	20.7	-22.5	-4.7
Cc1ccc(/C=C2\SC(=S)N(C3CCS(=O)(=O)C3)C2=O)o1 (centres undefined)	+	4.7	17.4	31.3	10.2	22.6	3.4
CCN1CCc2c(sc(NC(=O)c3ccc(C(=O)c4ccccc4)cc3)c2C(N)=O)C1	i	11.4	5.3	3.1	·	·	·
O=C(CN1C(=O)NC2(CCCC2)C1=O)NCc1cccc(Cl)c1	i	·	-0.1	-0.1	·	·	·
CC1Cc2cc(/C=C3/SC(=S)NC3=O)ccc2O1 (centres undefined)	i	0.3	4.2	-2.2	·	·	·
O=C(NCCc1ccc(Cl)cc1Cl)c1cncc(Br)c1	i	-2.2	0.1	2.6	·	·	·
N#CC(C#N)=C1CCCc2sccc21	i	·	2.9	-1.4	·	·	·
COc1cc(/C=C/c2nc3ccccc3s2)cc(OC)c1O	+	16.1	10.3	8.2	3.9	-18.8	9.8
CCOc1ccc(N(CC(=O)NC2CCCCC2)C(=O)CCC(=O)Nc2nc(C)cs2)cc1	+	2.4	5.2	-1.2	8.0	-29.8	-3.6
C/C(=N\Nc1ccc(C#N)cc1[N+](=O)[O-])c1ccc(C)o1	+	-3.2	-50.2	0.0	-8.7	-25.9	-16.1
COc1ccccc1NC(=O)C1=C(C)NC(=O)NC1c1ccccc1[N+](=O)[O-] (centres undefined)	+	5.2	0.8	5.5	-2.1	-24.6	-22.8
SMILES	Rpn11 block	TPT1 inh	HNF4A DNA FP	CSN deneddyl inh	Rpn11 inh conf	MMP-2 counter	Thrombin inh
Cc1cccc(NC(=O)c2nc[nH]c2C(=O)N2CCN(c3ccccc3)CC2)c1	i	·	5.1	-1.4	·	·	·
O=C(NC1CCCC1)C(c1ccccn1)N(Cc1ccccc1F)C(=O)c1csnn1 (centres undefined)	+	-0.4	3.6	-5.6	-21.9	-21.0	-26.6
CC1N(C)c2cc(NC(=O)c3ccco3)c(P(=O)(Nc3ccc([N+](=O)[O-])cc3)N3CCOCC3)cc2C1(C)C (centres undefined)	i	3.1	-0.2	11.1	·	·	·
COc1ccc(Cc2c(-c3ccc(C)cc3)nc3c4ccccc4ccn23)c(C)c1	i	·	12.3	1.4	·	·	·
COc1ccc(NCC(=O)Nc2ccc(Br)cc2F)c(OC)c1	+	2.1	-2.8	0.8	3.4	-6.6	2.6
Cc1cc(OC(=O)c2ccc(Cl)cc2Cl)nc(C)n1	+	-0.7	-2.3	-3.9	-2.2	-46.1	5.5
O=[N+]([O-])c1cccnc1N1CCCCC1	i	-0.2	2.7	5.3	·	·	·
CCOC(=O)C1(Cc2cccc(F)c2)CCN(C(=O)C2CCCO2)CC1 (centres undefined)	i	-7.8	0.0	4.8	·	·	·
COC(=O)C1=CC(C(=O)c2cccs2)=NN(c2ccc(OC)cc2)C1C(=O)OC (centres undefined)	+	21.2	13.1	14.6	21.8	-11.8	14.7
CCCCCN(C(=O)CCC(=O)OCc1ccc(Cl)cc1Cl)c1c(N)n(CCCC)c(=O)[nH]c1=O	i	-2.9	1.9	1.7	·	·	·
N=C1C=CC(=C(c2ccc(N)cc2)c2ccc(N)cc2)C=C1	i	·	26.4	10.6	·	·	·
O=C(Nc1ccccc1C(=O)Nc1nnc(C(F)(F)F)s1)c1ccccc1	+	2.2	-12.0	-3.0	5.3	0.8	-6.4
O=C(O)c1ccc(NC(=S)Nc2ccccc2)cc1	+	-0.8	5.1	1.0	6.7	7.0	-0.7
CCOc1ccc2nc(SCC(=O)c3ccc(Cl)s3)sc2c1	+	23.2	2.0	9.5	-3.8	-45.6	0.2
COc1cccc(CN(C)C(=O)c2ccc(NC(=O)CC3SC(N4CCCC4)=NC3=O)cc2)c1OC (centres undefined)	i	0.9	5.5	13.9	·	·	·
COc1ccc(OCC(O)CN2CCN(c3ccc(Cl)cc3)CC2)cc1 (centres undefined)	i	-2.2	2.9	-2.8	·	·	·
CCC(C)Nc1nc2c(C)cccn2c(=O)c1C=Nc1ccc(OC)cc1 (centres undefined)	i	0.1	-0.5	-2.5	·	·	·
Cc1ccc2c(c1)c1nc3ccccc3nc1n2C	i	-7.0	-5.1	-6.9	·	·	·
O=C(NCC1CC1)c1cccc2c1C(=O)c1ccc(N3CCCC3)cc1S2(=O)=O	·	·	61.0	31.6	·	·	·
C=CCn1c(SCC(=O)Nc2ccc(-c3nc4ccc(C)cc4s3)cc2)nnc1-c1ccncc1	+	0.0	36.3	-11.4	1.9	-4.6	1.1
